# From ChEMBL document CHEMBL1255410, “Activity of the investigational fluoroquinolone finafloxacin against ciprofloxacin-sensitive and -resistant Acinetobacter baumannii isolates” (2010)
# Assays:
# [1] = system: Acinetobacter baumannii; assay: Antimicrobial activity against Acinetobacter baumannii isolate 1 at pH 5.8; assay type: functional
# Outline: (§1)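 MIC by agar dilution on Mueller-Hinton agar acidified to pH 5.8 with HCl before antibiotic-containing plates were poured. Agar pH was rechecked once the agar had solidified. Isolates had characterized gyrA/parC genes. Plates for both drugs were made the same day from fresh media, and MICs were read in parallel with the standard-pH set.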
# [2] = system: Acinetobacter baumannii; assay: Antimicrobial activity against Acinetobacter baumannii isolate 13 at pH 5.8; assay type: functional; outline: as §1
# [3] = system: Acinetobacter baumannii; assay: Antimicrobial activity against Acinetobacter baumannii isolate 38 harboring GyrA Ser83-Leu mutation at pH 5.8; assay type: functional
# Outline: (§2)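 Agar dilution MIC on Mueller-Hinton agar. For the acidic condition, HCl was added to bring the agar to pH 5.8 before pouring the antibiotic plates, and the pH was checked after the agar set. The standard condition was pH 7.2. Both drugs' plates were made the same day from fresh medium, and MICs were read at the same time.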
# [4] = system: Acinetobacter baumannii; assay: Antimicrobial activity against Acinetobacter baumannii isolate 37 harboring GyrA Ser83-Leu mutation at pH 7.2; assay type: functional; outline: as §2
# [5] = system: Acinetobacter baumannii; assay: Antimicrobial activity against Acinetobacter baumannii isolate 55 harboring GyrA Ser83-Leu and ParC Ser80-Leu mutation at pH 7.2; assay type: functional
# Outline: (§3)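 Agar dilution MIC on Mueller-Hinton agar under standard conditions (pH 7.2). Antibiotic-containing plates were made the same day from freshly prepared medium. Agar pH was checked after solidifying. Both fluoroquinolones were tested simultaneously against A. baumannii isolates with characterized gyrA/parC genes. MICs are in μg/ml.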
# [6] = system: Acinetobacter baumannii; assay: Antimicrobial activity against Acinetobacter baumannii isolate 10 at pH 7.2; assay type: functional
# Outline: (§4)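 MIC by agar dilution on Mueller-Hinton agar under standard conditions (pH 7.2), against isolates with characterized gyrA/parC genes. Agar pH was checked after solidifying. Plates for both drugs were prepared the same day from freshly made media, and MICs were determined simultaneously with the pH 5.8 set.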
# [7] = system: Acinetobacter baumannii; assay: Antimicrobial activity against Acinetobacter baumannii isolate 32 harboring GyrA Ser83-Leu mutation at pH 7.2; assay type: functional; outline: as §2
# [8] = system: Acinetobacter baumannii; assay: Antimicrobial activity against Acinetobacter baumannii isolate 24 harboring GyrA Ser83-Leu mutation at pH 7.2; assay type: functional; outline: as §4
# [9] = system: Acinetobacter baumannii; assay: Antimicrobial activity against Acinetobacter baumannii isolate 4 at pH 7.2; assay type: functional; outline: as §2
# [10] = system: Acinetobacter baumannii; assay: Antimicrobial activity against adeB overexpressing Acinetobacter baumannii isolate 67 harboring GyrA Ser83-Leu and ParC Ser80-Leu mutation at pH 5.8; assay type: functional
# Outline: (§5)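 Agar dilution MIC on Mueller-Hinton agar acidified to pH 5.8 with HCl before the antibiotic-containing plates were poured. Agar pH was checked after solidifying. Plates were made the same day from fresh medium. Both fluoroquinolones were tested simultaneously against A. baumannii isolates with characterized gyrA/parC genes. MICs are in μg/ml.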
# [11] = system: Acinetobacter baumannii; assay: Antimicrobial activity against Acinetobacter baumannii isolate 26 harboring GyrA Ser83-Leu mutation at pH 5.8; assay type: functional; outline: as §1
# [12] = system: Acinetobacter baumannii; assay: Antimicrobial activity against Acinetobacter baumannii isolate 51 harboring GyrA Ser83-Leu and ParC Ser80-Leu mutation at pH 5.8; assay type: functional; outline: as §2
# [13] = system: Acinetobacter baumannii; assay: Antimicrobial activity against Acinetobacter baumannii isolate 36 harboring GyrA Ser83-Leu mutation at pH 7.2; assay type: functional; outline: as §2
# [14] = system: Acinetobacter baumannii; assay: Antimicrobial activity against Acinetobacter baumannii isolate 60 harboring GyrA Ser83-Leu and ParC Ser80-Leu mutation at pH 5.8
# [15] = system: Acinetobacter baumannii; assay: Antimicrobial activity against Acinetobacter baumannii isolate 2 at pH 5.8; assay type: functional; outline: as §1
# [16] = system: Acinetobacter baumannii; assay: Antimicrobial activity against Acinetobacter baumannii isolate 48 harboring GyrA Ser83-Leu and ParC Ser80-Leu mutation at pH 7.2; assay type: functional; outline: as §2
# [17] = system: Acinetobacter baumannii; assay: Antimicrobial activity against Acinetobacter baumannii isolate 28 harboring GyrA Ser83-Leu mutation at pH 7.2; assay type: functional; outline: as §4
# [18] = system: Acinetobacter baumannii; assay: Antimicrobial activity against Acinetobacter baumannii isolate 56 harboring GyrA Ser83-Leu and ParC Ser80-Leu mutation at pH 5.8; assay type: functional; outline: as §5
# [19] = system: Acinetobacter baumannii; assay: Antimicrobial activity against Acinetobacter baumannii isolate 16 at pH 7.2; assay type: functional; outline: as §4
# [20] = system: Acinetobacter baumannii; assay: Antimicrobial activity against Acinetobacter baumannii isolate 1 at pH 7.2; assay type: functional; outline: as §4
# [21] = system: Acinetobacter baumannii; assay: Antimicrobial activity against Acinetobacter baumannii isolate 12 at pH 5.8; assay type: functional; outline: as §1
# [22] = system: Acinetobacter baumannii; assay: Antimicrobial activity against Acinetobacter baumannii isolate 34 harboring GyrA Ser83-Leu mutation at pH 7.2; assay type: functional; outline: as §2
# [23] = system: Acinetobacter baumannii; assay: Antimicrobial activity against Acinetobacter baumannii isolate 58 harboring GyrA Ser83-Leu and ParC Ser80-Leu mutation at pH 7.2; assay type: functional; outline: as §3
# [24] = system: Acinetobacter baumannii; assay: Antimicrobial activity against Acinetobacter baumannii isolate 59 harboring GyrA Ser83-Leu and ParC Glu84-Lys mutation at pH 5.8; assay type: functional; outline: as §5
# [25] = system: Acinetobacter baumannii; assay: Antimicrobial activity against Acinetobacter baumannii isolate 39 harboring GyrA Ser83-Leu mutation at pH 5.8; assay type: functional; outline: as §2
# [26] = system: Acinetobacter baumannii; assay: Antimicrobial activity against Acinetobacter baumannii isolate 26 harboring GyrA Ser83-Leu mutation at pH 7.2; assay type: functional; outline: as §4
# [27] = system: Acinetobacter baumannii; assay: Antimicrobial activity against Acinetobacter baumannii isolate 59 harboring GyrA Ser83-Leu and ParC Glu84-Lys mutation at pH 7.2; assay type: functional; outline: as §3
# [28] = system: Acinetobacter baumannii; assay: Antimicrobial activity against Acinetobacter baumannii isolate 10 at pH 5.8; assay type: functional; outline: as §1
# [29] = system: Acinetobacter baumannii; assay: Antimicrobial activity against Acinetobacter baumannii isolate 13 at pH 7.2; assay type: functional; outline: as §4
# [30] = system: Acinetobacter baumannii; assay: Antimicrobial activity against Acinetobacter baumannii isolate 51 harboring GyrA Ser83-Leu and ParC Ser80-Leu mutation at pH 7.2; assay type: functional; outline: as §2
# [31] = system: Acinetobacter baumannii; assay: Antimicrobial activity against Acinetobacter baumannii isolate 11 at pH 7.2; assay type: functional; outline: as §4
# [32] = system: Acinetobacter baumannii; assay: Antimicrobial activity against Acinetobacter baumannii isolate 25 harboring GyrA Ser83-Leu mutation at pH 5.8; assay type: functional; outline: as §1
# [33] = system: Acinetobacter baumannii; assay: Antimicrobial activity against Acinetobacter baumannii isolate 44 harboring GyrA Ser83-Leu and ParC Glu84-Lys mutation at pH 7.2; assay type: functional; outline: as §2
# [34] = system: Acinetobacter baumannii; assay: Antimicrobial activity against Acinetobacter baumannii isolate 15 at pH 5.8; assay type: functional; outline: as §1
# [35] = system: Acinetobacter baumannii; assay: Antimicrobial activity against Acinetobacter baumannii isolate 35 harboring GyrA Ser83-Leu mutation at pH 5.8; assay type: functional; outline: as §2
# [36] = system: Acinetobacter baumannii; assay: Antimicrobial activity against Acinetobacter baumannii isolate 29 harboring GyrA Ser83-Leu mutation at pH 7.2; assay type: functional; outline: as §4
# [37] = system: Acinetobacter baumannii; assay: Antimicrobial activity against Acinetobacter baumannii isolate 31 harboring GyrA Ser83-Leu mutation at pH 5.8; assay type: functional; outline: as §1
# [38] = system: Acinetobacter baumannii; assay: Antimicrobial activity against Acinetobacter baumannii isolate 14 at pH 7.2; assay type: functional; outline: as §4
# [39] = system: Acinetobacter baumannii; assay: Antimicrobial activity against Acinetobacter baumannii isolate 5 at pH 7.2; assay type: functional; outline: as §2
# [40] = system: Acinetobacter baumannii; assay: Antimicrobial activity against Acinetobacter baumannii isolate 55 harboring GyrA Ser83-Leu and ParC Ser80-Leu mutation at pH 5.8; assay type: functional; outline: as §2
# [41] = system: Acinetobacter baumannii; assay: Antimicrobial activity against Acinetobacter baumannii isolate 33 harboring GyrA Ser83-Leu mutation at pH 5.8; assay type: functional; outline: as §2
# [42] = system: Acinetobacter baumannii; assay: Antimicrobial activity against Acinetobacter baumannii isolate 25 harboring GyrA Ser83-Leu mutation at pH 7.2; assay type: functional; outline: as §4
structure (smiles),measurement,setting,value
N#Cc1c(N2C[C@@H]3NCCO[C@H]3C2)c(F)cc2c(=O)c(C(=O)O)cn(C3CC3)c12 [FINAFLOXACIN],MIC,[1],0.06 µg/mL
same,MIC,[2],0.12 µg/mL
same,MIC,[3],2 µg/mL
same,MIC,[4],16 µg/mL
same,MIC,[5],32 µg/mL
same,MIC,[6],0.25 µg/mL
same,MIC,[7],16 µg/mL
same,MIC,[8],16 µg/mL
same,MIC,[9],0.25 µg/mL
same,MIC,[10],4 µg/mL
same,MIC,[11],2 µg/mL
same,MIC,[12],2 µg/mL
same,MIC,[13],16 µg/mL
same,MIC,[14],8 µg/mL
same,MIC,[15],0.12 µg/mL
same,MIC,[16],16 µg/mL
same,MIC,[17],16 µg/mL
same,MIC,[18],4 µg/mL
same,MIC,[19],1 µg/mL
same,MIC,[20],0.12 µg/mL
same,MIC,[21],0.12 µg/mL
same,MIC,[22],16 µg/mL
same,MIC,[23],64 µg/mL
same,MIC,[24],8 µg/mL
same,MIC,[25],2 µg/mL
same,MIC,[26],16 µg/mL
same,MIC,[27],64 µg/mL
same,MIC,[28],0.12 µg/mL
same,MIC,[29],1 µg/mL
same,MIC,[30],32 µg/mL
same,MIC,[31],0.25 µg/mL
same,MIC,[32],2 µg/mL
same,MIC,[33],16 µg/mL
same,MIC,[34],0.12 µg/mL
same,MIC,[35],2 µg/mL
same,MIC,[36],32 µg/mL
same,MIC,[37],1 µg/mL
same,MIC,[38],1 µg/mL
same,MIC,[39],0.25 µg/mL
same,MIC,[40],4 µg/mL
same,MIC,[41],1 µg/mL
same,MIC,[42],16 µg/mL
